Data on 16 compounds can be found in ChEMBL document CHEMBL4814059, “Redefining the Histone Deacetylase Inhibitor Pharmacophore: High Potency with No Zinc Cofactor Interaction” (ACS Med Chem Lett, 2021).

Data set [1] addresses T1, Histone deacetylase 3 (Homo sapiens, UniProt O15379). The experiment in a line: Inhibition of recombinant human FLAG-tagged HDAC3 expressed in human HEK293F cells co-expressing His6-tagged SMRT (1 to 899 residues) using Fluor-de-lys substrate as substrate incubated for 3 hrs followed by substrate addition and measured after 60 mins by fluorescence based assay.
In a further data set the target is Histone deacetylase 2 (Homo sapiens, UniProt Q92769). The experiment in a line: Inhibition of recombinant human C-terminal FLAG-tagged HDAC2 expressed in human HEK293F cells using Fluor-de-lys substrate as substrate incubated for 3 hrs followed by substrate addition and measured after 60 mins by fluorescence based assay.
A further data set deals with Histone deacetylase 1 (Homo sapiens, UniProt Q13547). The experiment in a line: Inhibition of recombinant human C-terminal FLAG-tagged HDAC1 expressed in human HEK293F cells using Fluor-de-lys substrate as substrate incubated for 3 hrs followed by substrate addition and measured after 60 mins by fluorescence based assay.
The target of data set [2] is T2, Class 1 histone deacetylase (Homo sapiens, UniProt Q13547+O15379+Q92769+Q9BY41). It is filed as tissue-based. The settings on record: 2c4.
Data set [3] is described as follows: Fraction unbound in rat plasma. In kind it is ADME, cell-free.
The target of data set [4] is T2, Class 1 histone deacetylase. The experiment in a line: Inhibition of class 1 HDAC in human Jurkat 2C4 model of HIV latency assessed as reactivation of HIV latency incubated for 18 to 24 hrs in presence of 5% heat inactivated NHS by Steady-Glo luciferase assay. In kind it is tissue-based.
A short description of data set [5]: Genotoxicity in Salmonella typhimurium TA1535 in presence of liver S9 fraction by Ames test. In kind it is toxicity, subcellular. The following applies: salmonella enterica subsp. enterica serovar typhimurium. The method, boiled down: (§1)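 Exploratory, non-GLP Ames mutagenicity test run on a 3-strain panel.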
(In general: The Ames test detects mutagens through reverse mutation in bacteria.)

Data set [6] deals with T2, Class 1 histone deacetylase. The data set can be described thus: Ratio of IC50 for inhibition of class 1 HDAC in human Jurkat 2C4 model of HIV latency in presence of 5% heat inactivated NHS to IC50 for inhibition of class 1 HDAC in human Jurkat 2C4 model of HIV latency in presence of 0.1% heat inactivated NHS by Steady-Glo luciferase assay. The method, boiled down:
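Latent HIV luciferase-reporter Jurkat cells were treated with compound and latency reversal was read as increased luminescence. […] Values are means of at least two measurements.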

For data set [7], the target named is T1, Histone deacetylase 3. The data set can be described thus: Inhibition of recombinant human FLAG-tagged HDAC3 expressed in human HEK293F cells co-expressing His6-tagged SMRT (1 to 899 residues) assessed as fast-on/fast-off kinetics inhibition using Fluor-de-lys substrate as substrate by fluorescence based analysis.
A short description of data set [8]: Genotoxicity in Salmonella typhimurium TA98 in presence of liver S9 fraction by Ames test. In kind it is toxicity, subcellular. The settings on record: salmonella enterica subsp. enterica serovar typhimurium. The method, boiled down:
as §1

Data set [9] addresses T3, Nuclear receptor subfamily 1 group I member 2 (Homo sapiens, UniProt O75469).
T3 sequence (O75469 whole entry): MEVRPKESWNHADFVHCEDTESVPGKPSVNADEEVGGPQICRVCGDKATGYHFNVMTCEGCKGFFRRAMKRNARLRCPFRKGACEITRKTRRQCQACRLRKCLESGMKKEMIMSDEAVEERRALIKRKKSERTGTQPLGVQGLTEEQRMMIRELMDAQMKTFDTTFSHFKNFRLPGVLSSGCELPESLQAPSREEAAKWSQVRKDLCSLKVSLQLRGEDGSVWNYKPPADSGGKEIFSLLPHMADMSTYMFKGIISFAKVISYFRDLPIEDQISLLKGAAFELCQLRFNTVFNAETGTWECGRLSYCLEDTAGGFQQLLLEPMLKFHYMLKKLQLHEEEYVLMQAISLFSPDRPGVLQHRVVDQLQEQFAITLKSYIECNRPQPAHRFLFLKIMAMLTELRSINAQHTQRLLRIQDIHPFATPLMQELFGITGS
The data set can be described thus: Activation of PXR (unknown origin) expressed in human DPX2 cells co-expressing luciferase gene under control of CYP3A4 promoter assessed as induction of CYP3A4 transcriptional activity incubated for overnight by luminescence based analysis. It is filed as ADME, cell-based.

In data set [10] the target is 5-hydroxytryptamine receptor 2B (Homo sapiens, UniProt P41595). The experiment in a line: Inhibition of human 5HT2B receptor. The method, boiled down:
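Off-target selectivity screen of 115 receptor, enzyme and transporter binding and biochemical assays. Compound tested in duplicate at 10 μM.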

The target of data set [11] is T1, Histone deacetylase 3. The data set can be described thus: Inhibition of recombinant human FLAG-tagged HDAC3 expressed in human HEK293F cells co-expressing His6-tagged SMRT (1 to 899 residues) assessed as rapid dissociation inhibition using Fluor-de-lys substrate as substrate measured after compound dilution by jump dilution based analysis.
Data set [12] can be described thus: Plasma clearance in Wistar Han rat. In kind it is ADME.
Data set [13] addresses T2, Class 1 histone deacetylase. The data set can be described thus: Inhibition of class 1 HDAC in quiescent human primary T-cell model of VSV-G pseudotyped HIV-1 latency assessed as reactivation of HIV latency incubated for 24 hrs in presence of 10% FBS by NanoGlo luciferase assay. It is filed as tissue-based.
In the next data set the target is Cytochrome P450 2C9 (Homo sapiens, UniProt P11712). The data set can be described thus: Inhibition of CYP2C9 in human liver microsomes assessed as reduction in 4'-hydroxy diclofenac level using diclofenac as substrate incubated for 10 mins by LC-MS/MS analysis. It is filed as ADME. (In general: Microsomes from liver hold many membrane-bound enzymes, among them those of drug oxidation.)

Data set [14] in a line: Half life in Wistar Han rat. It is filed as ADME. The following applies: in vivo.
The nature of data set [15]: Oral bioavailability in Wistar Han rat. It is filed as ADME, organism-based. The settings on record: in vivo.
The nature of data set [16]: Genotoxicity in Salmonella typhimurium TA100 in presence of liver S9 fraction by Ames test. It is filed as toxicity, subcellular. The following applies: salmonella enterica subsp. enterica serovar typhimurium. The method, boiled down:
as §1

Calls of active or inactive are those of the source. No cut-off for these calls is given here.

Chain of Histone deacetylase 1 (Q13547 whole entry): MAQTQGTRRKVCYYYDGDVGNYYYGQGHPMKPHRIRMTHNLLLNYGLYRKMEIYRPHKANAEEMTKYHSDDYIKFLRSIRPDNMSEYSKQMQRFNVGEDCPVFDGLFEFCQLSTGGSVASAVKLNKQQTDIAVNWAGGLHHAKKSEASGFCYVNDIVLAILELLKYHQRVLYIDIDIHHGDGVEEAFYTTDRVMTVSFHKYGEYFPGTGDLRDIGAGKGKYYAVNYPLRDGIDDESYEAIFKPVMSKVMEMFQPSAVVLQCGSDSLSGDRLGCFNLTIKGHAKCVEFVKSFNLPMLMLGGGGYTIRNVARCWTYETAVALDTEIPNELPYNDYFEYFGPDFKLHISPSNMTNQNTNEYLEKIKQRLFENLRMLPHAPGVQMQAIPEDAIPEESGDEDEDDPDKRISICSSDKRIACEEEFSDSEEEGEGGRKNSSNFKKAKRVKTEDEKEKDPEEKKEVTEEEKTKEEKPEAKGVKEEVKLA
T1 sequence (O15379 whole entry, the tested form may be a part): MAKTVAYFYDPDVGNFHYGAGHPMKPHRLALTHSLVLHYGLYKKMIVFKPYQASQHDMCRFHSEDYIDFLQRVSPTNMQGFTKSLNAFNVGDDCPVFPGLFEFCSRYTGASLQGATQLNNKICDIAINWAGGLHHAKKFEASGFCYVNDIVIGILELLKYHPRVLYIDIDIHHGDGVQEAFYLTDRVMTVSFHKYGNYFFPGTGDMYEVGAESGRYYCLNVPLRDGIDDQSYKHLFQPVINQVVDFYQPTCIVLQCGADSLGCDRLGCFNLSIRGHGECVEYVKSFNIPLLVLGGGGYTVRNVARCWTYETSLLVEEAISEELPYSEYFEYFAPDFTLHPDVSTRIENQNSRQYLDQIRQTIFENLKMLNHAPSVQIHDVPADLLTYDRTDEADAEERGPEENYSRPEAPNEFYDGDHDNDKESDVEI
Chain of Cytochrome P450 2C9 (P11712 whole entry): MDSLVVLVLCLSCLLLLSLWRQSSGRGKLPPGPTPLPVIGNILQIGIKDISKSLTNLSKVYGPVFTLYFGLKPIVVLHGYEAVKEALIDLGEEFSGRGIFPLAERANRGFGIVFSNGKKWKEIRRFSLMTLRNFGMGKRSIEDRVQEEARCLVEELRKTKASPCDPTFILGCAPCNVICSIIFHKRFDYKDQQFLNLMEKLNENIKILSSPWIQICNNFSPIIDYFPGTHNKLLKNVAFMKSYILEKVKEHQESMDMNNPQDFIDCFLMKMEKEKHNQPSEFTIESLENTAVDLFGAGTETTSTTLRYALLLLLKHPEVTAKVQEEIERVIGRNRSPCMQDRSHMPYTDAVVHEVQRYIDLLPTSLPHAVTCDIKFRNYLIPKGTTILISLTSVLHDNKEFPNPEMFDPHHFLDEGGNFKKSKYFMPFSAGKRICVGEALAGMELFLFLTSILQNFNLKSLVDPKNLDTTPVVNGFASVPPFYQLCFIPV
Chain of Histone deacetylase 2 (Q92769 whole entry): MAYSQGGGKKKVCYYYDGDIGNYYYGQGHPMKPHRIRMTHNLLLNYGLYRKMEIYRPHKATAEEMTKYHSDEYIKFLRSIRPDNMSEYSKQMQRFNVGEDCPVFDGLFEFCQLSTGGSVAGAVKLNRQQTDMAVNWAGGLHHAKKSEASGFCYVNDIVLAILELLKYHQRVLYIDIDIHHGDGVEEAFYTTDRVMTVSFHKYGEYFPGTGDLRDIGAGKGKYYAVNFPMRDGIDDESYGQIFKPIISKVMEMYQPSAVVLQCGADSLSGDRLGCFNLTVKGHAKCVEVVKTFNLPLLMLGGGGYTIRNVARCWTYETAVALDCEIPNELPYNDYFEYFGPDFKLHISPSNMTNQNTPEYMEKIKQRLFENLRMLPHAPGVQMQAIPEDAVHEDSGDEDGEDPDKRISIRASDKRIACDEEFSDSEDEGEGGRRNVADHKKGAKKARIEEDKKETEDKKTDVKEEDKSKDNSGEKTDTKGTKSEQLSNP
T2 sequence (O15379 whole entry, looked up): as the sequence (O15379 whole entry, the tested form may be a part) above
T2 sequence (Q13547 whole entry, looked up): as the sequence (Q13547 whole entry) above
T2 sequence (Q92769 whole entry, looked up): as the sequence (Q92769 whole entry) above
T2 sequence (Q9BY41 whole entry, looked up): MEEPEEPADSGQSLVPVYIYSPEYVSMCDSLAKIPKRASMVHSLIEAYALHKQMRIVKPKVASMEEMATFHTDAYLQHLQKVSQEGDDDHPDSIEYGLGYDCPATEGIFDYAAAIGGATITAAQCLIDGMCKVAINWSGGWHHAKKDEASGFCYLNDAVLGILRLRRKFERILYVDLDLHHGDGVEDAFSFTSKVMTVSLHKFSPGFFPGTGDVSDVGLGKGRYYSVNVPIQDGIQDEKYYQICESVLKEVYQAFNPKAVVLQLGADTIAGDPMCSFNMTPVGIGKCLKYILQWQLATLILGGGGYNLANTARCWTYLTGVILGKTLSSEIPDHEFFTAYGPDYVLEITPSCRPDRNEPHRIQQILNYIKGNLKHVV
Chain of 5-hydroxytryptamine receptor 2B (P41595 whole entry): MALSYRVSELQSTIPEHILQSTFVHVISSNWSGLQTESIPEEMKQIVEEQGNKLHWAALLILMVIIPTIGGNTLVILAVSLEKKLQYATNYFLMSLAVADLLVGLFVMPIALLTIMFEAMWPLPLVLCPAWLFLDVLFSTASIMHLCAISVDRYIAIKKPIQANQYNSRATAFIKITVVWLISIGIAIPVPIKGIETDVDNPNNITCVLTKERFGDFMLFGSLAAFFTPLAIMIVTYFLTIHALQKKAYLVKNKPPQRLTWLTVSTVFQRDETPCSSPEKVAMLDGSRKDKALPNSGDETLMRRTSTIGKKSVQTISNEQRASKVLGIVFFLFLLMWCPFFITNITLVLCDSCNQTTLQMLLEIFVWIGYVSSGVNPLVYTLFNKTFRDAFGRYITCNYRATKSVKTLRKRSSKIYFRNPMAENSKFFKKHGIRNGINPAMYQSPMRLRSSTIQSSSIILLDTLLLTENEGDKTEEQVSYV

The IC50 is the concentration that inhibits the measured activity by half. `CCCCC[C@H](NC(=O)C1CN(C)C1)c1ncc(-c2cc3ccccc3nc2OC)[nH]1`: the IC50 at Histone deacetylase 3 [1] was 3500 nM; on Histone deacetylase 2, over 17000 nM; on Histone deacetylase 1 it was 4700 nM; in data set [2], over 40000 nM.

In turn, `CCC(=O)CCCCC[C@H](NC(=O)C1CN(C)C1)c1ncc(-c2cc3ccccc3nc2OC)[nH]1` yielded a Fu in data set [3] of 0.0574.

The term EC50 denotes the concentration needed to bring the measured effect to its halfway point. Usually clearance stands for the rate of elimination divided by the concentration. High values mean efficient removal, low ones inefficient removal. What is called half-life is the time in which the quantity being followed falls by half. In the case of `CCCC[C@H](NC(=O)[C@H](C)c1c(C)[nH]c2ccc(O)cc12)c1ncc(-c2cc3ccccc3nc2OC)[nH]1`, the half-inhibitory concentration (IC50) in data set [4] was 3200 nM; on Histone deacetylase 3 [1], 55.2 nM; in data set [10], under 1000 nM; in [13], 2100 nM; on Histone deacetylase 2 it was 87 nM; at Cytochrome P450 2C9 it was 2500 nM. In addition, the IC50 on Histone deacetylase 1 was 37 nM; in data set [2], 240 nM. The Activity entry in data set [5], in [8] and in [16] was “Non-Toxic” in each case. For the same compound, the Ratio IC50 in data set [6] turned out to be 10. Besides, the inhibition result at Histone deacetylase 3 [7] and on Histone deacetylase 3 [11] was “Active” throughout. Besides, the Fu in [3] was 0.0006. In addition, the EC50 in data set [9] worked out at 1900 nM. The clearance in data set [12] was determined as 25 mL/min/kg. In [14], this compound gave a half-life of 1.2 h. In [15], this compound returned an F of 26%.

Consider `COc1nc2ccccc2cc1-c1cnc([C@H](C)NC(=O)C2CN(C)C2)[nH]1`, for which the IC50 was over 50000 nM on Histone deacetylase 3 [1], over 50000 nM at Histone deacetylase 2, over 50000 nM on Histone deacetylase 1 and over 40000 nM in [2].

In the case of `CCCC[C@H](NC(=O)Cc1c[nH]c2ccccc12)c1ncc(-c2cc3ccccc3nc2OC)[nH]1`, the IC50 at Histone deacetylase 3 [1] worked out at 340 nM; at Histone deacetylase 2, 2700 nM; on Cytochrome P450 2C9 it was 3400 nM; at Histone deacetylase 1, 770 nM; in data set [2], 40000 nM. In [9], the EC50 was determined as 4400 nM.

For the compound `CCCC[C@H](NC(=O)[C@H](C)c1c(C)[nH]c2ccc(OC)cc12)c1ncc(-c2cc3ccccc3nc2OC)[nH]1`, the IC50 at Histone deacetylase 3 [1] stood at 210 nM; at Histone deacetylase 2, 120 nM; at Cytochrome P450 2C9, 2900 nM; on Histone deacetylase 1, 47 nM; in data set [2], 300 nM. In addition, the EC50 in data set [9] was 2900 nM.

For `O=C(/C=C/c1cccc(S(=O)(=O)Nc2ccccc2)c1)NO` [BELINOSTAT], the Fu in data set [3] is on record as 0.138.

On to `COc1nc2ccccc2cc1-c1cnc(CNC(=O)C2CN(C)C2)[nH]1`, for which the IC50 at Histone deacetylase 3 [1] is 15000 nM; at Histone deacetylase 2, over 50000 nM.

`CCCCCCCC[C@H](NC(=O)C1CN(C)C1)c1ncc(-c2cc3ccccc3nc2OC)[nH]1`: the IC50 was 5200 nM on Histone deacetylase 3 [1], over 50000 nM on Histone deacetylase 2, 18000 nM at Histone deacetylase 1 and over 40000 nM in [2].

Regarding `CCCC[C@H](NC(=O)[C@H](CN)c1c(C)[nH]c2ccc(O)cc12)c1ncc(-c2cc3ccccc3nc2OC)[nH]1`, the IC50 was 7400 nM in [4]; 4.7 nM on Histone deacetylase 3 [1]; 4500 nM in [13]; 5 nM on Histone deacetylase 2; over 50000 nM on Cytochrome P450 2C9; 2 nM on Histone deacetylase 1. The same compound had an IC50 in [2] of 1300 nM. The same compound had a Fu in [3] of under 0.0001. The EC50 in data set [9] is over 30000 nM.

For `CCCC[C@H](NC(=O)Cc1c[nH]c2ccc(OC)cc12)c1ncc(-c2cc3ccccc3nc2OC)[nH]1`, the IC50 on Histone deacetylase 3 [1] came out at 360 nM; on Histone deacetylase 2, 500 nM; at Cytochrome P450 2C9, 1600 nM; at Histone deacetylase 1, 250 nM; in [2], 860 nM. In data set [9], the concentration for a half-maximal effect (EC50) worked out at 2500 nM.

Regarding `CCCC[C@H](NC(=O)C1CN(C)C1)c1ncc(-c2cc3ccccc3nc2OC)[nH]1`, the Activity entry in data set [5], in data set [8] and in data set [16] was “Non-Toxic” each time. Moreover, the inhibition result at Histone deacetylase 3 [7] and on Histone deacetylase 3 [11] was “Active” throughout. Moreover, the IC50 is 160 nM at Histone deacetylase 3 [1]; 750 nM at Histone deacetylase 2; 50000 nM on Cytochrome P450 2C9; 280 nM on Histone deacetylase 1; 17000 nM in data set [2]. Besides, in data set [9], the EC50 was over 30000 nM.

`CCCC[C@H](NC(=O)[C@H](CN)c1c(C)[nH]c2ccc(OC)cc12)c1ncc(-c2cc3ccccc3nc2OC)[nH]1` showed a Fu in [3] of under 0.0001.

As for `O=C(CCCCCCC(=O)Nc1ccccc1)NO` [VORINOSTAT], the Fu in data set [3] was 0.75.

On to `CCC[C@H](NC(=O)C1CN(C)C1)c1ncc(-c2cc3ccccc3nc2OC)[nH]1`, for which the IC50 is 300 nM at Histone deacetylase 3 [1], 3400 nM on Histone deacetylase 2, 390 nM on Histone deacetylase 1 and 11000 nM in data set [2].

Turning to `CC[C@H](NC(=O)C1CN(C)C1)c1ncc(-c2cc3ccccc3nc2OC)[nH]1`, the IC50 is 28000 nM on Histone deacetylase 3 [1], over 50000 nM at Histone deacetylase 2, 23000 nM at Histone deacetylase 1 and over 40000 nM in [2].
